Here are results for eight compounds from paper PMC9328826 (Journal of Food and Drug Analysis, 2016).

A short description of series [1]: WST-8 cytotoxicity assay on NIH/3T3 cells. The series is classed as cell-based. The conditions noted are these: mouse, NIH/3T3 embryonic fibroblast cells. A digest of the protocol: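 NIH/3T3 cells, cultured in HEPES-buffered E-MEM with 10% FBS at 37°C, 5% CO2, seeded at 2 × 10^3 cells/well. Exposed to test compound at 0.5–10 μM for 24 and 48 hours at 37°C, with 0.1% DMSO for control and cell-free blank. WST-8 added for 4 hours, then OD read at 450 nm. Viability given as % of control (n = 3); IC50 fitted from dose-response curve by Hill slope.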
On the technique in general: Formazan colour is commonly taken as a measure of viable cells.

In series [2] the test system is caspase-8. Kind of series: Caspase-8 activity, FAM-LETD-FMK fluorescence probe. Type of series: cell-based, human. Particulars: HeLa, 24 hours; Compound 1 at 3 μM. A digest of the protocol:
(§1)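 HeLa cells grown in E-MEM with 4.2 mM HEPES, 10% FBS, penicillin/streptomycin, 37°C, 5% CO2. 3 × 10^6 cells exposed to test compound at 3 μM for 24 hours, harvested, labelled 1 hour at 37°C with FAM-FLICA probe (DEVD-FMK caspase-3/7, LETD-FMK caspase-8, LEHD-FMK caspase-9), washed. Fluorescence at ex 485/em 530 nm on a plate reader, given as n-fold over control. Mean ± SD; Duncan test.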

Series [3] relates to caspase-9. Kind of series: Caspase-9 activity, FAM-LEHD-FMK fluorescence probe. Type of series: cell-based, human. The conditions noted are these: HeLa, 24 hours; Compound 1 at 3 μM. Summed up: as §1
Series [4] concerns caspase-3/7. Kind of series: Caspase-3/7 activity, FAM-DEVD-FMK fluorescence probe. Type of series: cell-based, human. Particulars: HeLa, 24 hours; Compound 1 at 3 μM. Summed up:
as §1

In series [5] the test system is mitochondria membrane potential of HeLa cells. Kind of series: JC-1 assay of mitochondria membrane potential. The conditions noted are these: 10 μM, 48 hours, untreated cells 294. The series is classed as cell-based, human. Summed up:
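5 × 10^5 HeLa cells exposed to test compound at 3 μM for 24 and 48 hours, or to a reference drug at 10 μM. Stained with JC-1 for 30 minutes at 37°C, then washed. Green signal read at ex 485/em 530 nm on a plate reader. Red fluorescence (ex 520/em 595 nm) imaged by microscopy at ×400, with intensity quantified from the images. Mean ± SD; Duncan test.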

Series [6] relates to K562/ADM cell line. Particulars: read-out: IC50, cytotoxic activity on K562/ADM cell line; 72 hours ref 11; cited from earlier work.
The subject of series [7] is HT-29 cell line. The conditions noted are these: read-out: IC50, cytotoxic activity on HT-29 cell line; 72 hours ref 19; cited from earlier work.

In series [1], `C=C1C(=O)O[C@H]2[C@H]1[C@H](OC(=O)[C@@]1(C)O[C@H]1C)[C@@H](OC(C)=O)/C(C(=O)OC)=C\CC[C@@]1(C)O[C@H]21` [Compound 3, Enhydrin] showed an IC50 at 24 h of 2700 nM and an IC50 at 48 h of 1530 nM.
In series [1], `C=C1C(=O)O[C@@H]2/C=C(\C)CC/C=C(/C(=O)OC)[C@H](OC(C)=O)[C@@H](OC(=O)[C@]3(C)O[C@@H]3C)[C@@H]12` [Compound 4, Uvedalin] returned an IC50 at 24 h of 5290 nM and an IC50 at 48 h of 2660 nM. In addition, in series [2], the “increase of caspase-8 activity against control” value was determined as 1.47 fold. In series [3], the “increase of caspase-9 activity against control” value came to 3.17 fold. Besides, the “increase of caspase-3/7 activity against control” value in series [4] came out at 2.34 fold.
In series [1], `COc1cc([C@@H]2c3cc4c(cc3[C@@H](O[C@@H]3O[C@@H]5CO[C@@H](C)O[C@H]5[C@H](O)[C@H]3O)[C@H]3COC(=O)[C@H]23)OCO4)cc(OC)c1O` [Etoposide] displayed an IC50 at 24 h of 7430 nM and an IC50 at 48 h of 820 nM. For the same compound, the “increase of caspase-8 activity against control” value in series [2] is reported as 3.18 fold. The “increase of caspase-9 activity against control” value in series [3] is given as 3.96 fold. For the same compound, in series [4], the “increase of caspase-3/7 activity against control” value was determined as 3.88 fold. Also, the “red fluorescence intensity (RFI), JC-1” value in series [5] is given as 17.56.
In series [1], `CO[C@@]12[C@H](COC(N)=O)C3=C(C(=O)C(C)=C(N)C3=O)N1C[C@@H]1N[C@@H]12` [Mitomycin C] returned an IC50 at 24 h of 4430 nM and an IC50 at 48 h of 1260 nM.
`C=C1C(=O)O[C@H]2[C@H]1CC/C(C)=C/CC[C@@]1(C)O[C@@H]21` [Parthenolide]: in series [1], the IC50 at 24 h amounted to 12300 nM and the IC50 at 48 h was 8950 nM.
For `CC(=O)O[C@H]1C(=O)[C@@]2(C)[C@H]([C@H](OC(=O)c3ccccc3)[C@]3(O)C[C@H](OC(=O)[C@H](O)[C@@H](NC(=O)c4ccccc4)c4ccccc4)C(C)=C1C3(C)C)[C@]1(OC(C)=O)CO[C@@H]1C[C@@H]2O` [Taxol], in that order: 390 nM and 120 nM.
For `C=C1CC[C@H]2C(OC(=O)[C@@H]2C)[C@H]2[C@@H]1CC(=O)[C@@H]2CC=C1CC[C@H]2C(=C)[C@H](O)C[C@@H]3[C@H](OC(=O)[C@H]3C)[C@@H]12` (stereo partly drawn) [biguaiascorzolide A], the IC50 in series [6] is 39800 nM.
As for rufescenolide C, the IC50 in series [7] was 150 nM.
